Measurements reported in ChEMBL document CHEMBL1811897, “Nicotinic acetylcholine receptor efficacy and pharmacological properties of 3-(substituted phenyl)-2β-substituted tropanes” (J Med Chem, 2010).
Calls of active or inactive are those of the source.

What was measured:
[1] = target: T1, Neuronal acetylcholine receptor; alpha4/beta2 (Homo sapiens, UniProt P17787+P43681); experiment: Agonist activity at human alpha4beta2 nAChR in SHEP1 cells assessed as 86Rb+ efflux at 5 nM to 100 uM; format: functional, cell-based
T1 sequence (P17787 whole entry): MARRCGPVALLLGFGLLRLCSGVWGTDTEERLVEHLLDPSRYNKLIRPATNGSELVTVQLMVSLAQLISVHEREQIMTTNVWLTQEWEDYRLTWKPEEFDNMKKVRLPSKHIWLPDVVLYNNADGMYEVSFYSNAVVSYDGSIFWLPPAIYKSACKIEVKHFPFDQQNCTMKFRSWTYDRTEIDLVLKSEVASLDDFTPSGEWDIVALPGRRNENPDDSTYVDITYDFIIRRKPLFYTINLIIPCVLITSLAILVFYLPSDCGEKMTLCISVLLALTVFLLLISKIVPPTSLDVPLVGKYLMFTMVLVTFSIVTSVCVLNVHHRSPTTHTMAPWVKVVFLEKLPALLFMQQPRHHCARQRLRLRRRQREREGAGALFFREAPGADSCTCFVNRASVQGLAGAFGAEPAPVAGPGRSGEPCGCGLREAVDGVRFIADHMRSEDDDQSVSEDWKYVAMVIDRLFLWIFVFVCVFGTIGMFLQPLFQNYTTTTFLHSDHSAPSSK
T1 sequence (P43681 whole entry): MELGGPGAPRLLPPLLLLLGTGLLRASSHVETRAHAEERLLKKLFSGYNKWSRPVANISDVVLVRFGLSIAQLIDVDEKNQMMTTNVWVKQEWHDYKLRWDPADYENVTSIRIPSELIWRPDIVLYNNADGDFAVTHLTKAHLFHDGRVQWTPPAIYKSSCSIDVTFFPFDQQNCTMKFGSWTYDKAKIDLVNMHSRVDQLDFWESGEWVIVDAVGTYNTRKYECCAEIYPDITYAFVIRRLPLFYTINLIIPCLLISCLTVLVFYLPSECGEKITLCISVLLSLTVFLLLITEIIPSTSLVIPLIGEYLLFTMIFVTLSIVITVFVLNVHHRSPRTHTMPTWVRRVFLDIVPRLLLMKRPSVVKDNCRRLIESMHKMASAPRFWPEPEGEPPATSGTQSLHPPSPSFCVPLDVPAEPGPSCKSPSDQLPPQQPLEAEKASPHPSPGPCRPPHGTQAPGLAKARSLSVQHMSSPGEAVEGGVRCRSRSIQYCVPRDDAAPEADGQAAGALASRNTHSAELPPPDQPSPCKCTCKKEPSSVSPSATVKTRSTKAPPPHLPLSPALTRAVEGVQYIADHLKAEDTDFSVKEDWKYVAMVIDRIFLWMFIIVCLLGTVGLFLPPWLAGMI
In short: (§1)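 Test ligands were applied alone at ~5 nM to 100 μM in 86Rb+ efflux assays. Cells were TE671/RD (endogenous muscle-type α1*), SH-SY5Y (endogenous α3β4*) or transfected SH-EP1 (human α4β2 or α4β4). Non-specific efflux was subtracted. Intrinsic activity was normalized to specific efflux, defined as efflux with fully efficacious carbamylcholine minus efflux with buffer alone.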

[2] = target: T1, Neuronal acetylcholine receptor; alpha4/beta2; experiment: Antagonist activity against human alpha4beta2 nAChR in SHEP1 cells assessed as inhibition of carbamylcholine induced 86Rb+ efflux; format: functional, cell-based
In short: (§2)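 86Rb+ efflux was evoked by carbamylcholine at its EC80–EC90 concentration, with test ligand present. Cells were TE671/RD (α1*), SH-SY5Y (α3β4*) or transfected SH-EP1 (α4β2 or α4β4). For weak antagonists the minimum was fixed at 0%.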

[3] = target: Sodium-dependent serotonin transporter (Homo sapiens, UniProt P31645); experiment: Inhibition of human SERTexpressed in HEK293 cells assessed as inhibition of [3H]5HT reuptake after 10 mins by scintillation counting; format: cell-based
Sequence of Sodium-dependent serotonin transporter (P31645 whole entry): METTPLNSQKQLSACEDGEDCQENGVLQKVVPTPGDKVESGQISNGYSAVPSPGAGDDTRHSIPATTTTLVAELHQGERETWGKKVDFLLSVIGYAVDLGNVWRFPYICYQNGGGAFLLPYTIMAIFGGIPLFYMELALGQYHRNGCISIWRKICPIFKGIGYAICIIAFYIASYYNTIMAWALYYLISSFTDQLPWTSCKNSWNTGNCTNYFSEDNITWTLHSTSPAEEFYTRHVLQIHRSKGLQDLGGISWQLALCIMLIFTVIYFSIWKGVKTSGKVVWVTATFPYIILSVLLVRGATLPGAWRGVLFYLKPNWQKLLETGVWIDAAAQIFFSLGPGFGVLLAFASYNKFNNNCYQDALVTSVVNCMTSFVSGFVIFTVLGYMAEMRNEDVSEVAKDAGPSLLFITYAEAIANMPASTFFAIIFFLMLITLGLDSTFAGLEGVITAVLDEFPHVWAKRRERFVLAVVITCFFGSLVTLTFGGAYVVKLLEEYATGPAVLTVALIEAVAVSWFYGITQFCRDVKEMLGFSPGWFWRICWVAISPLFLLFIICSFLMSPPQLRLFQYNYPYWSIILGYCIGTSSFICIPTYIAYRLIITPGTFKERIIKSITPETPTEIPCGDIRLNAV

Mus musculus [4] = experiment: Inhibition of nicotine-induced antinociception activity in ICR mouse assessed as latency to remove tail administered subcutaneously 15 mins prior to nicotine challenge and measured after 5 mins of 2.5 mg/kg nicotine challenge by tail-flick test; format: functional, organism-based; set-up: dose 2.5 mg/kg, route subcutaneous
In short: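 Radiant heat was aimed at the upper tail, with a 10 s cutoff. Baseline latency was 2–4 s for each mouse. Response was expressed as %MPE. AD50 with confidence limits came from ≥4 doses and ≥8 mice per dose.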

Mus musculus [5] = experiment: Inhibition of nicotine-induced conditioned place preference in ICR mouse assessed as activity count and time spent in chamberdministered subcutaneously 15 mins prior to 0.5 mg/kg nicotine challenge up to 4 days using photosensors; format: functional, organism-based; set-up: dose 0.5 mg/kg, route subcutaneous
In short: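 Unbiased three-compartment CPP in male ICR mice. Day 1: 5 min confinement to the middle compartment, then 15 min free access; mice were grouped by equal bias. Days 2–4: vehicle or test drug s.c. 15 min before nicotine (0.5 mg/kg s.c.) in the paired side, with saline on the opposite side, 20 min sessions. Day 5: drug-free test with photosensor recording. AD50 from ≥3 doses, ≥8 mice per dose.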

[6] = target: T2, Neuronal acetylcholine receptor; alpha4/beta4 (Homo sapiens, UniProt P30926+P43681); experiment: Antagonist activity against human alpha4beta4 nAChR in SHEP1 cells assessed as inhibition of carbamylcholine induced 86Rb+ efflux; format: functional, cell-based; in short: as §2
Mus musculus [7] = experiment: Inhibition of nicotine-induced hypolocomotion in ICR mouse assessed as number of photocell interruption dministered subcutaneously 15 mins prior to nicotine challenge and measured after 5 mins of […] nicotine challenge; format: functional, organism-based; set-up: dose 1.5 mg/kg, route subcutaneous
[8] = target: Sodium-dependent noradrenaline transporter (Homo sapiens, UniProt P23975); experiment: Inhibition of human NET expressed in HEK293 cells assessed as inhibition of [3H]NE reuptake after 10 mins by scintillation counting; format: cell-based
Sequence of Sodium-dependent noradrenaline transporter (P23975 whole entry): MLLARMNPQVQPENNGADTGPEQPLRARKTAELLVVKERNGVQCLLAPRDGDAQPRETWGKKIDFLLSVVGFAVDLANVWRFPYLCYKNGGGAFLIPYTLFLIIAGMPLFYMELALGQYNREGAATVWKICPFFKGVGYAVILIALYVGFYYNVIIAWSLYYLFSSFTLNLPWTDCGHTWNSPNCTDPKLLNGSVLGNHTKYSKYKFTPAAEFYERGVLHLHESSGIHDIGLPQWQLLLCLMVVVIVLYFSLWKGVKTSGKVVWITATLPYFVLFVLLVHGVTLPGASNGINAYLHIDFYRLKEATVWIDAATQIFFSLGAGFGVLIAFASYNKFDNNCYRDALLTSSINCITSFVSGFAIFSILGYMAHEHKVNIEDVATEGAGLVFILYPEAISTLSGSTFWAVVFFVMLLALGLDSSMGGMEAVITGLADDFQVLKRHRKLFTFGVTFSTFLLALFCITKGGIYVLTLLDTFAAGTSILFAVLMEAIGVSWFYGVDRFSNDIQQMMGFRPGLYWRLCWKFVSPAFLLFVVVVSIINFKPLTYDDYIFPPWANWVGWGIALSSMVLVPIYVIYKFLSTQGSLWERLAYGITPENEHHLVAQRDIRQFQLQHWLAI

Mus musculus [9] = experiment: Antipyretic activity against nicotine-induced hypothermia in ICR mouse assessed as change in rectal temperature dministered subcutaneously 15 mins prior to nicotine challenge and measured after 30 mins of 2.5 mg/kg nicotine challenge; format: functional, organism-based; set-up: dose 2.5 mg/kg, route subcutaneous
In short: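 Male ICR mice (20–25 g) were pretreated with saline or test drug 15 min before s.c. nicotine at 2.5 mg/kg. Rectal temperature was read by thermistor probe (24 mm insertion) just before and 30 min after nicotine, and the change was taken. Ambient temperature was 21–24 °C. AD50 with confidence limits came from ≥4 doses and ≥8 mice per dose.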

[10] = target: T2, Neuronal acetylcholine receptor; alpha4/beta4; experiment: Agonist activity against human alpha4beta4 nAChR in SHEP1 cells assessed as 86Rb+ efflux at 5 nM to 100 uM; format: functional, cell-based; in short: as §1
[11] = target: Sodium-dependent dopamine transporter (Homo sapiens, UniProt Q01959); experiment: Inhibition of human DAT expressed in HEK293 cells assessed as inhibition of [3H]DA reuptake after 10 mins by scintillation counting; format: cell-based
[12] = target: T3, Acetylcholine receptor; alpha1/beta1/delta/gamma (Homo sapiens, UniProt P02708+P07510+P11230+Q07001); experiment: Agonist activity at human muscle-type alpha1beta1gammadelta nAChR in TE671/RD cells assessed as 86Rb+ efflux at 5 nM to 100 uM; format: functional, cell-based; in short: as §1
T3 sequence (P02708 whole entry): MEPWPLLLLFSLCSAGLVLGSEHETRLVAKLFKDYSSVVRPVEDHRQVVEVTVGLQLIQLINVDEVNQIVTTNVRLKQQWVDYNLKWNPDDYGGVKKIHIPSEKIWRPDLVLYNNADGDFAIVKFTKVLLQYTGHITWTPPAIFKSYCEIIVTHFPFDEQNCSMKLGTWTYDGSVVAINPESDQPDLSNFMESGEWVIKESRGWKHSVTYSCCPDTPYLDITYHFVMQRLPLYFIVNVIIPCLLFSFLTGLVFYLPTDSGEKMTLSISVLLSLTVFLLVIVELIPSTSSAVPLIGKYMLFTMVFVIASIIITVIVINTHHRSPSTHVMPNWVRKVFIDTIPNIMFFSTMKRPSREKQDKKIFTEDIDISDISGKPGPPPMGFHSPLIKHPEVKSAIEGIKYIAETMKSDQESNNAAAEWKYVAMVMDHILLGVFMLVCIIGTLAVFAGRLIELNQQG
T3 sequence (P07510 whole entry): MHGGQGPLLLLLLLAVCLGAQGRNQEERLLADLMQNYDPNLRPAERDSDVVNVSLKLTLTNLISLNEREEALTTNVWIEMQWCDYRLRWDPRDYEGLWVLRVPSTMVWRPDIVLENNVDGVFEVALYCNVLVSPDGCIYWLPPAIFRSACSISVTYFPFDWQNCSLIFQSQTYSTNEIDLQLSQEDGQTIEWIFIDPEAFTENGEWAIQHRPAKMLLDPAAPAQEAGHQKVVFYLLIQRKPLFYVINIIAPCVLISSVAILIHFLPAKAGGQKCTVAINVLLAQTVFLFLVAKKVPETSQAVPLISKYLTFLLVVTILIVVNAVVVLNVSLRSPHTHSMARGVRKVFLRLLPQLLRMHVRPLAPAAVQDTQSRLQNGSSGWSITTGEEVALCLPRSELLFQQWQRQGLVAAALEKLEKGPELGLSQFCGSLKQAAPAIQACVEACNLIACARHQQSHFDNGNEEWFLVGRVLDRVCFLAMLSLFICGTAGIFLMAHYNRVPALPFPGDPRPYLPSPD
T3 sequence (P11230 whole entry): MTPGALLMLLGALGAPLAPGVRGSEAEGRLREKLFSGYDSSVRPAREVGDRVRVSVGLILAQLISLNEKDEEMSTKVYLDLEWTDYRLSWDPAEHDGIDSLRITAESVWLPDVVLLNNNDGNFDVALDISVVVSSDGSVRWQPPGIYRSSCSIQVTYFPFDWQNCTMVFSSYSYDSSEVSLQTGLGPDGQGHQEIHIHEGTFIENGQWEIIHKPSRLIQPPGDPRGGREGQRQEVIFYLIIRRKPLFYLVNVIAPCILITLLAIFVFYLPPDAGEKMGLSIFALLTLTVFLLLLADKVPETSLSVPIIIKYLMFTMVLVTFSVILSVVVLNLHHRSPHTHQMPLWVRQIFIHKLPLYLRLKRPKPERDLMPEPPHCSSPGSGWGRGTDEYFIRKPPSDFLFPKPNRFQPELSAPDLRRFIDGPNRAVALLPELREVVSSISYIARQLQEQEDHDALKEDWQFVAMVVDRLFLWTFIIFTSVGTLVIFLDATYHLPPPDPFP
T3 sequence (Q07001 whole entry): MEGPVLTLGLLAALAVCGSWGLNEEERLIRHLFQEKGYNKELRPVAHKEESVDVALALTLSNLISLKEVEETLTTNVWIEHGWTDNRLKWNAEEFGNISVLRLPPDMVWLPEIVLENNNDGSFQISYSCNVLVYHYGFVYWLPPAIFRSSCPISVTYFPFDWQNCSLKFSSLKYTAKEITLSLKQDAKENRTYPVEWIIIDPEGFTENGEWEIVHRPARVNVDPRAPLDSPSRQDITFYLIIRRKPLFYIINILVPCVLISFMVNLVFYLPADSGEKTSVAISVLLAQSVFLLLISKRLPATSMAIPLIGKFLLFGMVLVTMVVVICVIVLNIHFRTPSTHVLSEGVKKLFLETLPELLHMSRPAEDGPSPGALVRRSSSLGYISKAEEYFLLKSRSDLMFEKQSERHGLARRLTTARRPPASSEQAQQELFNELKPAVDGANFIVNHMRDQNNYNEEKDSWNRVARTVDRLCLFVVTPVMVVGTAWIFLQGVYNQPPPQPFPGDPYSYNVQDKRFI

[13] = target: T3, Acetylcholine receptor; alpha1/beta1/delta/gamma; experiment: Antagonist activity against human muscle-type alpha1beta1gammadelta nAChR in TE671/RD cells assessed as inhibition of carbamylcholine induced 86Rb+ efflux; format: functional, cell-based; in short: as §2
[14] = target: Cannabinoid receptor 1 (Homo sapiens) (UniProt P21554); experiment: Positive allosteric modulator activity at CB1 receptor
Sequence of Cannabinoid receptor 1 (Homo sapiens) (P21554 whole entry): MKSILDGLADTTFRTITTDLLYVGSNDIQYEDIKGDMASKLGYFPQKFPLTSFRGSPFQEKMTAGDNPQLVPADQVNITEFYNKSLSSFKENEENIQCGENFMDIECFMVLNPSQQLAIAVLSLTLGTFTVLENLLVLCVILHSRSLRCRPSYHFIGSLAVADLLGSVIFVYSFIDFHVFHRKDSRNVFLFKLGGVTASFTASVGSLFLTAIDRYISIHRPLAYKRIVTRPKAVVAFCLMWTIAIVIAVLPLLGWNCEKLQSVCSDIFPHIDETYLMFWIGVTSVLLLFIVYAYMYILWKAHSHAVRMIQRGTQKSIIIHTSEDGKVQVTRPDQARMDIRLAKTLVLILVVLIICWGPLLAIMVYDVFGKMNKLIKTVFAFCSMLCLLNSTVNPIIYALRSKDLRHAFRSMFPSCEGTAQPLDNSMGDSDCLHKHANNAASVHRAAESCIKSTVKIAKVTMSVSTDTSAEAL

Mus musculus [15] = experiment: Inhibition of nicotine-induced antinociception activity in ICR mouse assessed as paw licking and jumping latency dministered subcutaneously 15 mins prior to nicotine challenge and measured after 5 mins of 2.5 mg/kg nicotine challenge by hot plate test; format: functional, organism-based; set-up: dose 2.5 mg/kg, route subcutaneous
In short: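 Hot plate was held at 55 °C with a 40 s cutoff. End-point was paw lick or jump. Control latency was measured twice, ≥10 min apart. Response was calculated as %MPE. Groups of 8–12; AD50 from ≥4 doses.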

Cc1ccc([C@H]2C[C@@H]3CC[C@H]([C@H]2c2cc(-c4ccc(Cl)cc4)no2)N3C)cc1
Activity [1]: inactive | IC50 [2]: 942 µM | IC50 [3]: > 100 µM | IC50 (Mus musculus [4]): > 20 mg/kg | IC50 (Mus musculus [5]): 0.013 mg/kg | IC50 [6]: 57 µM | IC50 (Mus musculus [7]): 8.7 mg/kg | IC50 [8]: 0.31 µM | IC50 (Mus musculus [9]): > 20 mg/kg | Activity [10]: inactive | IC50 [11]: 0.011 µM | Activity [12]: inactive | IC50 [13]: 95 µM | Activity [14]: Active | IC50 (Mus musculus [15]): > 20 mg/kg
